AI-2 QS modul = modulators of Vibrio harveyi AI-2 quorum sensing system; 0.4% of 300,000 active; Vibrio harveyi JMH597 AI-2 luminescence/OD600 ratio, 9 h; hits give low values; strain lacks LuxN and CqsS sensors; 0 = neutral-control median; activity change, % at 7.5 µM; in the data active = activity change below about -75%, passing the limit was not always enough;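 also: luminescence divided by OD600 gain over 9 h not by final OD600 alone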
HSF1 activator = increases HSF-1 driven luciferase reporter signal; NIH3T3-HGL HSF-1 luciferase reporter, MG132, 8 h; 100% = twice DMSO control signal; activation, % at 9 µM; 1.7% of 300,000 active; AID 504408;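 active = mean replicate activation of at least 50% with a set share of replicates each reaching 50%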;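 also: 0% = median of the neutral control wells and 100% = twice that signal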
core dimer inh = HCV core protein dimerization inhibition; TR-FRET GST/Flag-core106 dimerization, 1536-well; inhibition, % at 5 µM; 0.33% of 300,000 active; AID 1899;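 active = inhibition above the mean of all tested compounds plus 3 SD, set per screening campaign, cut at about 45% in these data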
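assay system = GST-tagged and Flag-tagged HCV core protein residues 1-106 | controls = unlabelled core106 and no-GST-core106 wells | incubation = compound-protein-antibody incubation 4 h at 22.5 °C | probe or stimulus = Eu donor and XL665 acceptor anti-tag antibodies | read-out = % inhibition based on acceptor/donor emission ratio | signal = TR-FRET 671 and 617 nm emission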
HSF1 inh = HSF1 inhibition. 0.77% of 300,000 active. NIH3T3-HGL HSE-luciferase, MG132-induced, luminescence 8 h; hits give low values. activity change, negative = inhibition, % at 7.5 µM (by protocol). AID 2098;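 active = more than half of replicate wells show activity change below -50%, luminescence cut by over half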;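 also: luciferase reports HSF-1 transcriptional activity via heat shock element; 0% = median of DMSO wells and -100% = zero luminescence signal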
PHOSPHO1 inh = PHOSPHO1 (human) inhibition | AID 1565 | 1.1% of 290,000 active | recombinant PHOSPHO1, absorbance phosphatase assay | inhibition, % at 13.3 µM | Q8TCT1; in the data active = inhibition above about 60%
Target sequence (Q8TCT1 whole entry, looked up): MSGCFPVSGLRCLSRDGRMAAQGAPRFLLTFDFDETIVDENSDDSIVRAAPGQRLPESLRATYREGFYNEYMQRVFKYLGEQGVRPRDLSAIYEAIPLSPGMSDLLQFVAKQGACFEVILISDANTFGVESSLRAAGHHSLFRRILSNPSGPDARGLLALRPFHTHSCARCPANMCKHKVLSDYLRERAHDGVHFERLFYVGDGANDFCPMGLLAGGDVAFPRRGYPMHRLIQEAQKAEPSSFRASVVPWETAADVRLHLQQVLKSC
ALR inh = inhibitors of human sulfhydryl oxidase ALR | P55789 | purified ALR, DTT oxidation, H2O2 HRP-luminol luminescence | inhibition, % (test concentration not listed) | 3.8% of 290,000 active | AID 485317;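 active = mean replicate inhibition above about 79%, with every replicate also reaching it, limit read from the data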
Target sequence (P55789 whole entry, looked up): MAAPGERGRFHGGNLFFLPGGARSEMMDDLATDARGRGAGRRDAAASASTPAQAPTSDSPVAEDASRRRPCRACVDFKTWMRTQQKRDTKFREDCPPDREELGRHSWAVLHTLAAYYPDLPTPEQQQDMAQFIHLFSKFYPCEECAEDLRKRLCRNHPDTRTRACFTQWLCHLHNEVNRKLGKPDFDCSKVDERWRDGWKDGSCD
* = called active by the depositor; u = inconclusive; x = no result given. Hits are enriched below; roughly 6.8% of the tested compounds scored in any of these assays.

SMILES	AI-2 QS modul	HSF1 activator	core dimer inh	HSF1 inh	PHOSPHO1 inh	ALR inh
C=CCn1c(C)cc(C(=O)Cn2ncc(Cl)c(Cl)c2=O)c1C	23	u	51*	41	-1	58
O=C(COc1cccc(C(F)(F)F)c1)Nc1ccc(S(=O)(=O)N2CCCCC2)cc1	-18	-9	6	-3	x	-8
COc1cccc(C(=O)Nc2ccc3ccccc3c2)c1	-27	18	-6	11	20	-6
O=C(COC(=O)Cc1cccs1)Nc1ccc(OC(F)(F)F)cc1	18	-2	0	-3	x	-27
Cc1ccsc1C(=O)OCC(=O)N(C)c1c(N)n(Cc2ccccc2)c(=O)[nH]c1=O	x	-7	-2	-6	x	-2
COc1ccc(C(=O)N(C)c2ccccc2C(=O)NCCc2ccccc2)cc1	8	-9	5	6	26	-1
CCOc1ccc(NC(=O)CSC2=NCCN2)cc1	-9	16	-5	-2	-13	99*
Cc1ccc(NC(=O)CN(C)C(=O)Cn2ncc(Cl)c(Cl)c2=O)cc1	30	52*	19	29	15	7
Nc1ccccc1-c1nnc(SCC(=O)Nc2ccccc2OC(F)F)[nH]c1=O	x	x	x	x	x	29
Cc1ccc(C(=O)O/N=C(\N)Cc2cccs2)c(Cl)c1	-89*	30	12	20	18	13
CCc1ccc(NC(=O)c2nc(S(=O)(=O)Cc3ccccc3)ncc2Cl)cc1	28	-70	11	u	42	-5
Cn1ccnc1SCC(=O)c1ccc(Br)cc1	30	9	5	8	61*	-21
N#Cc1cnn2ccn(C3OC(CO)C(O)C3O)c12 (stereo not drawn)	9	29	7	-5	33	-4
CC1=NNC(=O)C1CC(=O)N/N=C/c1ccc(C)o1 (stereo not drawn)	x	-47	-5	-38	18	18
COc1ccc(CSC2=NCCN2)cc1Br	20	6	10	1	4	99*
CCOc1ccc(NC(=O)COc2ccc(C(=O)NC(C)c3ccc(S(N)(=O)=O)cc3)cc2OC)cc1 (stereo not drawn)	15	3	3	0	x	-7
CN(C)c1ccc(Nc2nc(-c3cccnc3)cs2)cc1	13	5	-36	9	81*	95*
CCOCCCNC(=O)CN1CCN(S(=O)(=O)c2ccc3c(c2)CCC3)CC1	x	x	x	x	x	1
O=c1cc(CO)oc(C(Nc2ccccn2)c2cccc(F)c2)c1O (stereo not drawn)	5	11	-5	5	10	98*
O=C(CN1C(=O)c2ccccc2S1(=O)=O)Nc1cccnc1	-31	-3	-6	-4	-4	2
CC(C)(C)NC(=O)NC(=O)CN1CCN(c2ccc(O)cc2)CC1	4	-10	-1	-4	-5	94*
O=C(N/C(=C/c1cccs1)C(=O)N1CCOCC1)c1cccs1	6	5	2	-8	60*	-9
CCn1c(C)cc(/C=C2/SC(=O)N(C(C)C(=O)OC)C2=O)c1C (stereo not drawn)	14	25	2	21	51	64
COC(C/C=C\C(=O)COCc1ccccc1)OC	8	0	12	-2	x	x
Cc1csc(NC(=O)c2cc(-c3ccncc3)nc3ccccc23)n1	6	6	17	-1	11	0
SMILES	AI-2 QS modul	HSF1 activator	core dimer inh	HSF1 inh	PHOSPHO1 inh	ALR inh
O=C(NCC1CCOCC1)c1ccc2nc(Cc3cccc(Cl)c3)oc2c1	10	54*	10	12	-1	3
Fc1ccc(-c2noc(-c3ccc4c(c3)CCO4)n2)cc1	15	15	3	-5	17	1
CCCOc1ccc(OCCN2CCCC(C)C2)cc1 (stereo not drawn)	19	-1	2	0	0	0
Cc1c(NC(=O)CN2c3ccccc3CC2C)c(=O)n(-c2ccccc2)n1C (stereo not drawn)	37	-31	3	-30	-24	97*
CN(CCOc1ccccc1)C(=O)CCc1c[nH]c2ccccc12	24	10	4	12	6	96*
CC(NC(=O)CSc1nc2ccc(N)cc2s1)c1ccccc1 (stereo not drawn)	24	-10	1	-10	57	96*
CC(=O)N1CCc2cc(Br)cc(S(=O)(=O)N3CCC(C(=O)O)CC3)c21	5	-2	-4	-1	10	-10
COc1ccc(N2CCN(CCNC(=O)C3CC(=O)N(C4CCCC4)C3)CC2)cc1 (stereo not drawn)	16	12	-2	4	52	86*
Cn1c(-c2ccc(F)cc2)cnc1NCc1ccc(F)cc1	25	-5	-12	0	27	91*
Cc1cc(NC(=O)CSc2nnc(C3CC3)n2C)no1	56	-6	-4	-2	-18	-11
O=C(CSc1cccc2cccnc12)N1CCCC1	6	60*	8	57	10	-6
COc1ccc2cc3c(N)nn(C(=O)c4ccc(Cl)c([N+](=O)[O-])c4)c3nc2c1	17	-25	48*	-31	-13	2
CNC(=S)Nc1ccc(Nc2ccccc2)cc1	u	19	-15	19	37	99*
COc1cc2c(cc1OC)[C@H](C)N(C(=O)CSc1nc(O)c(C(C)C)c(=O)[nH]1)CC2	27	-1	7	-5	29	x
Cc1cccc(C(=O)n2c(=S)nc3ccccn32)c1	13	8	1	-12	85*	x
C=CC[C@]12C[C@@H](OC)C(=O)C=C1O[C@@H](c1ccc(OC)c(OC)c1)[C@H]2C	2	-22	-1	-11	x	-7
CN1C(=S)SC(N(O)C(=O)Nc2cccc3ccccc23)C1(C)C (stereo not drawn)	14	23	-8	9	63*	-4
O=C(O)CCC(=O)N(Cc1ccco1)C1CC(=O)N(c2ccccc2)C1=O (stereo not drawn)	16	-6	-1	-7	16	-2
COC(=O)c1cc(C(=O)NCc2ccccc2)c(=O)[nH]c1C	5	0	6	8	20	-2
NNC(=O)CCc1nc2ccc(O)cc2[nH]1	9	-9	-1	-5	-8	96*
C#CCSc1nnc(-c2ccc(C)cc2)o1	12	61*	1	37	1	-7

Screening results as filed in PubChem BioAssay.
